Sampled rows, rich in hits. Any-hit rate of the full collection: about 3.1%.
miR-122 sensor: miR-122 Renilla sensor signal increase in Huh7, primary screen, miR-122 inhibitor project, cell-based, single point, plate reader; Huh7 miR-122 Renilla luciferase sensor, 48 h; neutral wells = 0, positive control = 100; activation (reporter increase), % at 12.5 µM; actives 0.3% (n = 340,000); AID 602342, 2012;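 active = mean replicate activation score at least 90 and every replicate individually at or above 90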;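 note: higher luciferase means less miR-122 activity so hits act as miR-122 inhibitors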
INS-1E GSIS act: GLuc luminescence reporter in INS-1E cells, primary screen for activators of glucose-dependent secretion of insulin. INS-1E GLuc reporter insulin secretion, 2-3 h. activation, % at 16.6 µM. actives 0.61% (n = 370,000). AID 743287, 2014;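 active = lowest replicate activation of at least 40%, so every replicate reaches that level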;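 note: 0% = median of neutral control wells and 100% = median of IBMX positive control wells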
Cneo AK release: Cryptococcus neoformans cell lysis inducers, primary screen, AK release luminescence, single concentration | C. neoformans lysis, adenylate kinase release luminescence, 4 h; normalised: neutral wells 0, clomiphene wells 100 | lysis activity, % at 15 µM | actives 0.2% (n = 360,000);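 active = mean lysis activity across replicates of at least 80%, whatever share of replicates individually reach that level; inactive = mean lysis activity below 80%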
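Material: C. neoformans cells; Schedule: 4 h static compound exposure, 37 °C, read 1 h post-reagent; Measured by: adenylate kinase release luminescence; Read-out: signal increase indicating cell lysis; Controls: Clomiphene as positive lysis control.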
Ecoli rRNA inh: reduced GFP signal of wild-type E. coli, primary screen, bacterial rRNA inhibitor project, GFP/RFP fluorescence, OD600, single point | E. coli WT GFP vs humanized-ribosome RFP mutants, 24 h; hits give low values; DMSO median 0, no signal -100 | GFP signal change (wild-type ribosome), % (concentration not given with the values) | actives 1.6% (n = 350,000) | AID 720706, 2013;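 active = significant combined selectivity score with lowered wild-type GFP, culture density cut under 30%, mutant RFP and density less affected; inactive = any of these conditions unmet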
Env fusion inh: inhibitors of HIV-1 Env-driven cell-cell fusion, primary screen, HeLa-JRFL effector, CEM21 target cells, luciferase; inhibition, % at 12.3 µM; actives 1.1% (n = 360,000); AID 651610, 2012;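 active = mean replicate inhibition score of at least 50 and every replicate individually at or above 50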;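 note: 0% = plate neutral controls and 100% = maraviroc near 300 nM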
F508del corr: F508del CFTR correction, initial screen, CFBE line, single point. CFBE cells, YFP halide quenching; stimulated with forskolin plus potentiator P3; % fluorescence drop versus neutral controls. activity (quench increase), % at 7.58 µM. actives 0.36% (n = 350,000);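 active = mean added fluorescence quench of at least 8% versus neutral control, with both replicates also reaching 8%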;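 note: cells transiently co-express mutant CFTR-F508del with the halide-sensitive YFP; corrector assay measuring rescue of mutant channel to the surface after 24 h compound exposure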
An asterisk follows results filed as active; / = no result given; ! = not confirmed by another sample; [ ] = remark or other dose.

SMILES | miR-122 sensor | INS-1E GSIS act | Cneo AK release | Ecoli rRNA inh | Env fusion inh | F508del corr
CC(C)NC(=O)Nc1ccc2c(c1)CC(=O)N([C@H](C)CO)C[C@@H](C)[C@H](CN(C)Cc1ccccc1)O2 | 5[16.7 µM] | 18 | -1 | 5 | -17[16.7 µM] | 0
CC(=O)Cn1c(=O)c2c(nc3n2CCCN3Cc2ccccc2)n(C)c1=O | -5 | 35 | 0 | 1 | -3 | -4
CCCC(=O)N1CC2(CN(Cc3nccs3)C2)c2c([nH]c3cc(OC)ccc23)[C@@H]1CO | / | 7 | / | 4 | / | -1
COc1cccc2sc(N(CCCN(C)C)C(=O)c3ccc(S(=O)(=O)N4CCCc5ccccc54)cc3)nc12 | -5 | -27 | 6 | -59 | / | 0
COc1ccccc1S(=O)(=O)N[C@@H]1CC[C@H](CCNC(=O)C2CCCCC2)O[C@H]1CO | / | 3 | 2 | -1 | 6[16.7 µM] | 1
C/C(=N\NC(=O)c1cc(-c2ccc(C)s2)[nH]n1)c1ccncc1 | / | 0 | -1 | -15* | 13 | 0
Nc1ccc(-c2nc3ccc(C(=O)O)cc3s2)cc1 | / | -8 | / | -16 | 69* | /
Cn1nnnc1Sc1ncnc2scc(-c3ccc(F)cc3)c12 | -24 | 61* | 1 | / | 83* | /
O=C(N[C@@H]1CC[C@H](CCNC(=O)c2ccccc2F)O[C@H]1CO)c1ccc2c(c1)OCO2 | / | -13 | 42 | -2 | -4[16.7 µM] | -3
CO[C@H]1CN(C)C(=O)c2cc(NC(=O)C3CCC3)ccc2OC[C@H](C)N(Cc2cccnc2)C[C@H]1C | / | 1 | 0 | 3 | / | 1
Cn1nnnc1Sc1ncnc2scc(-c3ccccc3Br)c12 | -9 | 23 | -1 | -21 | -5 | -7
CO[C@H]1CN(C)C(=O)c2cc(NS(=O)(=O)c3ccc(C)cc3)ccc2OC[C@@H](C)N(C(=O)NC(C)C)C[C@@H]1C | / | 7 | 97* | -1 | -1[16.7 µM] | 1
Nc1cc(=O)[nH]c(SCCSc2cc(Cl)ccc2Cl)n1 | -1 | 3 | -3 | 12 | 69* | 2
O=C(O)c1ccc(S(=O)(=O)NCc2ccc3c(c2)OCO3)cc1 | -5 | 43* | 0 | 3 | 2 | -3
CC(C)NC(=O)N(C)C[C@@H]1OCCCC[C@@H](C)Oc2ccc(NC(=O)C3CCCCC3)cc2C(=O)N([C@@H](C)CO)C[C@@H]1C | 0[16.7 µM] | -9 | 0 | 4 | 1[16.7 µM] | 0
CC1CN(C(=O)c2cccc(S(=O)(=O)N3CCN(c4ccc(F)cc4)CC3)c2)CC(C)O1 (centres undefined) | 1 | 7 | -2 | -5 | / | 0
Cc1ccc(-c2nc3ncccn3c2N)cc1 | / | 21 | / | 21 | -10 | 2
CO[C@@H]1CN(C)C(=O)c2ccc(NC(=O)c3ccccc3F)cc2OC[C@H](C)N(C(=O)c2ccccc2F)C[C@H]1C | -3[16.7 µM] | -10 | -1 | -2 | / | -3
CCOc1cccc2sc(N(CCCN(C)C)C(=O)c3ccc(S(=O)(=O)N(CC)Cc4ccccc4)cc3)nc12 | -9 | -45 | 13 | -54 | -7 | -1
COc1ccc(C(=O)O/N=C(\N)c2ccccn2)cc1 | 25 | -7 | -10 | 8 | 70* | -2
COc1cccc(-c2ccc3c(c2)[C@H]2[C@H](CCN2C(=O)C2CCCC2)[C@H](CO)N3)c1 | / | 3 | / | -2 | 56*[16.7 µM] | 3
C[C@@H](NC(=O)C[C@@H]1CC[C@@H]2[C@H](COC[C@H](O)CN2Cc2ccc(C(F)(F)F)cc2)O1)c1ccccc1 | 3[16.7 µM] | -15 | 2 | -6 | 9[16.7 µM] | 3
CCOc1ccc(C(=O)NCC(=O)OCCCC(=O)c2ccc(F)cc2)cc1OCC | / | 45* | -1 | -2 | / | -2
CO[C@@H]1CN(C)C(=O)c2ccc(NS(C)(=O)=O)cc2OC[C@H](C)N(C(=O)C2CCCCC2)C[C@H]1C | / | -2 | 5 | -2 | -27[16.7 µM] | -2
CCN(Cc1ccccc1)S(=O)(=O)c1ccc(C(=O)N(CCCN(C)C)c2nc3c(F)cccc3s2)cc1 | -5 | -17 | 3 | -48* | 0 | -4
SMILES | miR-122 sensor | INS-1E GSIS act | Cneo AK release | Ecoli rRNA inh | Env fusion inh | F508del corr
O=C(Nc1ccc(S(=O)(=O)NCc2ccccc2)cc1)Nc1ccc2c(c1)OCO2 | 243* | / | -5 | -4 | / | -1
N#C/C(=C(/O)c1ccc(Br)s1)c1nc2ccccc2[nH]1 | -3 | 2 | -3 | 1 | -8 | 10.0*
COc1ccc(OC)c(S(=O)(=O)Nc2ccc(-c3ccc4nnc(C)n4n3)cc2)c1 | / | -8 | / | -1 | -61 | 1
C=C(C)Cn1c(=O)c2c(nc3n2CCCN3Cc2ccccc2)n(C)c1=O | -7 | -3 | -2 | -28* | -2 | 2
CCOc1ccc(C(=O)O/N=C(\N)c2ccccn2)cc1OCC | / | 87* | 2 | -2 | -95 | 0
COc1ccc(-n2c3c(c(=O)[nH]c2=O)C(NS(=O)(=O)c2ccc(Cl)cc2)(C(F)(F)F)C(=O)N3)cc1 (centres undefined) | -2 | 55* | 1 | 8 | -1 | 1
COCC(=O)Nc1ccc2c(c1)[C@@H]1C[C@H](CC(=O)N3CCCCC3)O[C@@H](CO)[C@@H]1O2 | 2[16.7 µM] | 15 | 59 | 2 | 11[16.7 µM] | 0
C/C(N)=C(/C#N)C(=O)COC(=O)c1ccccc1C(=O)c1ccc(C)cc1 | / | -4 | / | -21* | 10 | -1
O=C(CSCc1nc2ccccc2[nH]1)Nc1ccc2ccccc2c1 | -7 | -21 | -1 | / | 71* | /
COc1ccc(S(=O)(=O)Nc2ccc(-c3ccc4nnc(C)n4n3)cc2)c(OC)c1 | 92* | 5 | -1 | -4 | / | -3
Cc1ccnc(NC(=O)CNC(=O)c2ccco2)c1 | / | 45* | -2 | 8 | / | 2
CCN(CC)c1ccc(/C=N/NC(=O)c2ccccn2)cc1 | 26 | 8 | -2 | 4 | -55 | 2
CCOc1ccc(C(=O)NCC(=O)Nc2cc(C)ccn2)cc1OCC | / | 44* | 0 | 10 | / | 0
